Assay results as given in ChEMBL document CHEMBL1255431, “Inhibitors of Leishmania GDP-mannose pyrophosphorylase identified by high-throughput screening of small-molecule chemical library” (Antimicrob Agents Chemother, 2010).
Active and inactive are the calls of the source. The rule behind the calls is not given here.

Key:
Leishmania major [1] = test: Antileishmanial activity Leishmania major V121 promastigotes infected in mouse bone marrow-derived macrophage assessed as mild inhibition of cell invasion at 30 uM after 48 hrs by microscopy; format: functional, organism-based
Leishmania major [2] = test: Antileishmanial activity Leishmania major V121 amastigotes; format: functional, organism-based
Method in brief: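 Ex vivo amastigotes purified from lesions of L. major-infected CBA nu/nu mice, resuspended in M199. Exposed 24 h to 2-fold dilutions from 100 μM to 49 nM. 10^6 parasites per well, in duplicate. Viability by CellTiter blue, read at 550 nm with 630 nm reference. IC50 against nontreated controls.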

Leishmania major [3] = test: Antileishmanial activity Leishmania major V121 amastigotes infected in mouse bone marrow-derived macrophage assessed as inhibition of parasite proliferation after 48 hrs by Giemsa staining; format: functional, organism-based
Method in brief: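 Intracellular proliferation format in mouse bone marrow-derived macrophages, with amastigotes used for infection. Infected cells on duplicate coverslips exposed to compound for 48 h, then washed, methanol-fixed and Giemsa-stained. Percentage of infected cells counted microscopically.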

Leishmania major [4] = test: Antileishmanial activity Leishmania major V121 amastigotes infected in mouse bone marrow-derived macrophage assessed as inhibition of cell invasion after 48 hrs by microscopy; format: functional, organism-based
Leishmania major [5] = test: Antileishmanial activity Leishmania major V121 amastigotes isolated from infected […] CBA nu/nu at 10 to 30 uM after 48 hrs by microscopy; format: functional, organism-based
Leishmania major [6] = test: Antileishmanial activity Leishmania major V121 promastigotes infected in mouse bone marrow-derived macrophage assessed as inhibition of cell invasion after 48 hrs by microscopy; format: functional, organism-based
[7] = Cytotoxicity against HFF by Cell titer blue assay; format: cell-based; settings: human, HFF cells
Method in brief: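 Primary human foreskin fibroblasts grown in DMEM with 10% HI-FBS, 37°C, 5% CO2. Compound toxicity measured by CellTiter blue viability, concentrations up to 100 μM.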

[8] = Inhibition of Leishmania major recombinant GDP-mannose pyrophosphorylase expressed in Escherichia coli […] by fluorescence assay
Method in brief: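 Recombinant His6-tagged L. major GDP-MP, expressed in E. coli BL21(DE3)pLysS and purified on Talon resin. Buffer: 25 mM Tris-HCl pH 7.5, 4 mM MgCl2, 150 mM NaCl, 0.02% Tween 20, 0.4 mg/ml OVA. Final 5 μM M-1-P and 1.3 μM GTP, with inorganic pyrophosphatase coupling. Pi detected by MDCC phosphate sensor, Ex430/Em480, read each minute for 10 min.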

Leishmania major [9] = test: Antileishmanial activity Leishmania major V121 amastigotes isolated from infected […] CBA nu/nu after 48 hrs by microscopy; format: functional, organism-based
Leishmania major [10] = test: Antileishmanial activity Leishmania major V121 promastigotes infected in mouse bone marrow-derived macrophage assessed as complete inhibition of cell invasion at 30 uM after 48 hrs by microscopy; format: functional, organism-based
Leishmania major [11] = test: Antileishmanial activity Leishmania major V121 amastigotes infected in mouse bone marrow-derived macrophage assessed as mild inhibition of cell invasion at 30 uM after 48 hrs by microscopy; format: functional, organism-based
Leishmania major [12] = test: Antileishmanial activity Leishmania major V121 amastigotes isolated from infected […] CBA nu/nu at 10 to 40 uM after 48 hrs by microscopy; format: functional, organism-based
Leishmania major [13] = test: Antileishmanial activity Leishmania major V121 promastigotes infected in mouse bone marrow-derived macrophage assessed as inhibition of cell invasion at 10 uM after 48 hrs by microscopy; format: functional, organism-based
Leishmania major [14] = test: Antileishmanial activity Leishmania major V121 amastigotes infected in mouse bone marrow-derived macrophage assessed as complete inhibition of cell invasion at 30 uM after 48 hrs by microscopy; format: functional, organism-based
[15] = Cytotoxicity against mouse bone marrow-derived macrophages at 30 uM after 48 hrs by Cell titer blue assay; format: cell-based; settings: macrophage

Compound | IC50 (Leishmania major [2]) [µM] | IC50 [8] [µM] | inhibition (Leishmania major [1]) | IC50 (Leishmania major [3]) [µM] | CC50 [7] [µM] | also measured
CN1CCN(c2ccnc3cc(Cl)ccc23)CC1 | > 100 | – | Active | – | – | –
Clc1ccc2c(N3CCN(Cc4ccccc4)CC3)ccnc2c1 | 62.2 | – | Active | > 30 | – | inhibition (Leishmania major [4]): Dose-dependent effect; Activity (Leishmania major [5]): Active; inhibition (Leishmania major [6]): Dose-dependent effect
Clc1ccc2c(N3CCN(Cc4ccc(-c5ccccc5)cc4)CC3)ccnc2c1 | 32.6 | – | Active | 11.7 | > 100 | IC50 (Leishmania major [6]; V121, 48 h): 17.6 µM
Cc1ccc(N2NC(=O)/C(=C/c3cc4c(cc3Cl)OCO4)C2=O)cc1C | 25.1 | 5.75 | Active | > 30 | > 100 | –
CC(C)(C)c1ccc(CN2CCN(c3ccnc4cc(Cl)ccc34)CC2)cc1 | 62.3 | 0.58 | – | 21.9 | > 100 | inhibition (Leishmania major [3]): Dose-dependent effect; Activity (Leishmania major [9]): Active; inhibition (Leishmania major [4]): Dose-dependent effect; inhibition (Leishmania major [6]): Dose-dependent effect; inhibition (Leishmania major [10]): Active; inhibition (Leishmania major [11]): Active; Activity (Leishmania major [12]): Active
Cc1ccc(C(=O)N2CCN(c3ccnc4cc(Cl)ccc34)CC2)cc1 | 70.6 | – | Active | > 30 | – | inhibition (Leishmania major [4]): Dose-dependent effect; Activity (Leishmania major [5]): Active; inhibition (Leishmania major [6]): Dose-dependent effect; inhibition (Leishmania major [13]): inactive
CCOC(=O)C/C(=N/O)c1nnn[nH]1 | > 100 | 7.28 | Active | – | – | –
Fc1cccc(Cl)c1Cc1nn2c(-c3ccccc3)nnc2s1 | > 100 | 2.98 | Active | – | – | –
COc1ccc(-c2csc3c2C2=NCCN2C=N3)cc1OC | > 100 | 7.54 | Active | – | – | –
CCn1nc(C)cc1-c1nnc2sc(Cc3c(F)cccc3Cl)nn12 | > 100 | 1.05 | Active | – | – | –
c1ccc2c(-c3cnc4n3CCS4)c[nH]c2c1 | 78 | 0.49 | Active | > 30 | > 100 | inhibition (Leishmania major [14]): Active
CCc1nnc(N2C(=O)C3C4C=CC(C4)C3C2=O)s1 (stereo not given) | > 100 | 3.53 | Active | – | – | –
CCn1nc(C)cc1-c1nnc2sc(-c3ccc(C)cc3)nn12 | 88.9 | 1.37 | Active | – | > 100 | Activity [15]: Toxic
Cc1ccc(/C=C2/C(=O)NN(c3ccc(F)cc3)C2=O)o1 | 90.7 | 10.7 | Active | > 30 | > 100 | –
Cc1ccc2c(n1)[nH]c1ccccc12 | 96.8 | 5.53 | Active | > 30 | > 100 | –
COc1ccc(CCC2=Nc3ccccc3S(=O)(=O)N2)cc1 | – | 5.31 | Active | – | – | –
COc1ccc2c(=O)c(C(=O)O)csc2c1 | > 100 | 8.25 | Active | – | – | –
Cc1ccccc1Cc1nnc2sc(-c3ccc(Cl)cc3)nn12 | > 100 | 1.09 | Active | – | – | –

Second part, led by results:

IC50 (Leishmania major [2]) [µM] | IC50 [8] [µM] | Compound | inhibition (Leishmania major [1]) | IC50 (Leishmania major [3]) [µM] | CC50 [7] [µM] | also measured
> 100 | 1.26 | CCCc1cc(-c2nn3c(-c4ccccc4)nnc3s2)n(CC)n1 | Active | – | – | –
> 100 | 4.45 | COc1ccc(-c2nnc3sc(-c4ccc(F)cc4)nn23)cc1 | Active | – | – | –
52.6 | 2.44 | COC(=O)c1c(O)c(C#N)c2n(c1=O)CCc1cc(OC)c(OC)cc1-2 | Active | > 30 | > 100 | inhibition (Leishmania major [14]): Active
> 100 | 3.95 | Cc1cc(C)nc(SCc2nn3c(-c4ccccc4)nnc3s2)n1 | Active | – | – | –
73.4 | 4.12 | CN(C)Cc1c(O)ccc2c(=O)c(-c3cnn(-c4ccccc4)c3)coc12 | Active | > 30 | > 100 | –
> 100 | 2.93 | Clc1ccc(C2=NN3C(c4ccccc4)=NNC3S2)c(Cl)c1 (stereo not given) | Active | – | – | –
1.6 | – | C[C@@H]1[C@H](O)[C@@H](C)/C=C/C=C/C=C/C=C/C=C/C=C/C=C/[C@H](O[C@@H]2O[C@H](C)[C@@H](O)[C@H](N)[C@@H]2O)C[C@@H]2O[C@](O)(C[C@@H](O)C[C@@H](O)[C@H](O)CC[C@@H](O)C[C@@H](O)CC(=O)O[C@H]1C)C[C@H](O)[C@H]2C(=O)O [AMPHOTERICIN B] | – | 0.5 | – | –
23.7 | 1.56 | Cc1ccc2[nH]c(CCC3CCCCC3)nc2c1 | Active | – | > 100 | Activity [15]: Toxic
